The values below come from paper PMC4766003 (Biomacromolecules, 2015).

The experiment deals with Concanavalin A (Con A) (Canavalia ensiformis, UniProt P02866). Nature of the experiment: isothermal titration calorimetry, one-site model. The conditions noted are these: 100 mM acetate pH 4.6, 1 mM MnCl2, 1 mM CaCl2, 30 mM NaCl, 25 °C; dimeric Con A. In kind it is binding. Summed up:
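Con A dialysed (10 kDa cutoff) into the assay buffer, with concentration from A280 (A1%,1cm = 12.4, monomer basis). Glycopolymer ligands were dialysed and quantified colorimetrically. Titrant in the same buffer was injected into Con A at 25 °C, stirred at 1000 rpm. Con A 0.42–0.06 mM; polymers 0.338–0.017 mM at 2 s intervals; monomers 7.55–8.03 mM at 4 s intervals. One-site fit floated ΔH, Ka and n.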

Chain of Concanavalin A (Con A) (P02866 30-148 limits assumed): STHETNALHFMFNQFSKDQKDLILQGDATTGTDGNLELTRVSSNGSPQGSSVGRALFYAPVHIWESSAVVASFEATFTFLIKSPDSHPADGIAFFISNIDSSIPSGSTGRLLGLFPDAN
Chain of Concanavalin A (Con A) (P02866 164-281 limits assumed): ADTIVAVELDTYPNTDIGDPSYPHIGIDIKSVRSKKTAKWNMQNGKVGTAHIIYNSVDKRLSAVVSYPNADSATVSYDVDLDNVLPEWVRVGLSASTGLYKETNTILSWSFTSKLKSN

Consider Man-Glc [25b], for which the “Ka (M^-1 × 10^3)^c” value was 8.56 × 10^3.
Man-Man [22b]: the “Ka (M^-1 × 10^3)^c” value is 17.3 × 10^3.
